From ChEMBL document CHEMBL1138638, “Azepinone as a conformational constraint in the design of kappa-opioid receptor agonists” (Bioorg Med Chem Lett, 2004) come the findings set out here.

pKi: −log10 of the molar value.

Assay [1] deals with Opioid receptors; mu & kappa (Homo sapiens) (UniProt P41145+P35372). The assay is described as follows: Selectivity for kappa opioid receptor over mu opioid receptor. The assay is classed as protein assay.
The target of assay [2] is Opioid receptors; delta & kappa (Homo sapiens) (UniProt P41145+P41143). The assay is described as follows: Selectivity for kappa opioid receptor over delta opioid receptor. The assay is classed as protein assay.
Chain of Opioid receptors; delta & kappa (Homo sapiens) (P41143 whole entry, looked up): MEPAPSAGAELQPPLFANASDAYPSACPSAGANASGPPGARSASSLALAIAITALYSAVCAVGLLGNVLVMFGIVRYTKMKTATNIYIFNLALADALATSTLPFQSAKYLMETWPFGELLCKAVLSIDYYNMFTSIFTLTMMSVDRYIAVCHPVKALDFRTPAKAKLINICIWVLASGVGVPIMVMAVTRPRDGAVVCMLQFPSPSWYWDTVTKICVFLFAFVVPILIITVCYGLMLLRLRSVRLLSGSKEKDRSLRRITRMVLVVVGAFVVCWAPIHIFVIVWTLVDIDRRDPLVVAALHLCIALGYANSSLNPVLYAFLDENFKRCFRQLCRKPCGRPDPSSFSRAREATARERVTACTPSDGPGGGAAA
Chain of Opioid receptors; delta & kappa (Homo sapiens) (P41145 whole entry, looked up): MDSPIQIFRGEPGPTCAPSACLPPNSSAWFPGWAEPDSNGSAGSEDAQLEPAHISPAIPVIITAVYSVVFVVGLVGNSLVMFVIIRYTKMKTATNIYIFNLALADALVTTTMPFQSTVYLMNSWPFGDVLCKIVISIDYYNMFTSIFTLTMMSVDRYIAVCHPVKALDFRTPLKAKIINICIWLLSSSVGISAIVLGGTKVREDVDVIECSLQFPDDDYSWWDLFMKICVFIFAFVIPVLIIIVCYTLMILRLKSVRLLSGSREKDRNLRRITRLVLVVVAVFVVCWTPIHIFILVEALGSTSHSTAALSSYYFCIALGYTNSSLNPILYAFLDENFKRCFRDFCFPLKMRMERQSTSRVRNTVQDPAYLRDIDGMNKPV
The target in assay [3] is T1, Kappa-type opioid receptor (Homo sapiens, UniProt P41145). The assay is described as follows: Binding affinity for human Kappa opioid receptor.
T1 sequence (P41145 whole entry): as the sequence (P41145 whole entry, looked up) above
Assay [4] deals with T2, Delta-type opioid receptor (Homo sapiens, UniProt P41143). The assay is described as follows: Inhibition percent of compound towards human Delta opioid receptor. Also on record: concentration or dose not given beside the values. To be noted: concentration not given here.
T2 sequence (P41143 whole entry): as the sequence (P41143 whole entry, looked up) above
Assay [5] addresses T3, Mu-type opioid receptor (Homo sapiens, UniProt P35372). The assay is described as follows: Inhibition percent of compound towards human Mu opioid receptor. On the set-up: concentration or dose not given beside the values. As to conditions: concentration not given here.
The target in assay [6] is T1, Kappa-type opioid receptor. The assay is described as follows: Binding affinity for human Opioid receptor kappa 1.
The target of assay [7] is T2, Delta-type opioid receptor. The assay is described as follows: Binding affinity for human Delta opioid receptor.
Assay [8] deals with Mus musculus. The assay is described as follows: Effective dose required to induce sedation was determined in mouse when administered orally. To be noted: po. Format: functional. In short, it runs like this: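 Mice placed on a raised plastic platform (11 × 7.5 × 3 cm). Latency to step fully off the platform was timed before oral dosing (baseline sedation latency) and 30 min after. ED50 reported with range in parentheses.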

Assay [9] has as its system Mus musculus. The assay is described as follows: Effective dose required to inhibit acetic acid induced writhing in mouse when administered orally. The assay is classed as functional. To be noted: po. The method in brief:
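Mice dosed orally with vehicle or test agent; 15 min later given 0.6% acetic acid intraperitoneally. Writhes counted over a 10 min period starting 5 min after the acid injection. ED50 reported with range in parentheses.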
On the technique in general: An intraperitoneal irritant provokes the stretching counted in writhing tests.

For assay [10], the system named is Rattus norvegicus. The assay is described as follows: Effective dose required to inhibit formalin induced flinching in rat as a measure of antinociception activity when administered orally. As to conditions: po. The assay is classed as functional.
Assay [11] is filed under the species Rattus norvegicus. The assay is described as follows: Percent inhibition of rotarod performance based on the comparison of baseline and post-treatment rotarod latencies. Format: functional.
Assay [12] concerns the target T3, Mu-type opioid receptor. The assay is described as follows: Binding affinity for human Mu opioid receptor.

T3 sequence (P35372 whole entry): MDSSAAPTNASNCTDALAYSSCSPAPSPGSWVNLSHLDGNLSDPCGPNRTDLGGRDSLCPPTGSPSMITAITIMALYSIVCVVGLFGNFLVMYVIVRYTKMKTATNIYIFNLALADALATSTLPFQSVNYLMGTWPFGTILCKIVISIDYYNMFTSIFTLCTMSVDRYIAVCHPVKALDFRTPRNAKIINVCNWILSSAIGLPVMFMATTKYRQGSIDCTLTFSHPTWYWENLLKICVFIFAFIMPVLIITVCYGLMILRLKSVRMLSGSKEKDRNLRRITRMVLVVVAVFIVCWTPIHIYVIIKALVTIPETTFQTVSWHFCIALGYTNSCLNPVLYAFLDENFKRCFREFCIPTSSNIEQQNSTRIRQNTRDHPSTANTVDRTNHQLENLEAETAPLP
Chain of Opioid receptors; mu & kappa (Homo sapiens) (P35372 whole entry, looked up): as the sequence (P35372 whole entry) above
Chain of Opioid receptors; mu & kappa (Homo sapiens) (P41145 whole entry, looked up): as the sequence (P41145 whole entry, looked up) above

For `O=C1[C@H](c2ccc(Cl)c(Cl)c2)CC=CCN1[C@H](CN1CC[C@H](O)C1)c1ccccc1`, the Selectivity in [1] and in assay [2] was 1000 in each case. In addition, the pKi (as a rule, −log10 of the Ki, conventionally taken in molar units) in assay [3] was 9.70.

On to `O=C1[C@@H](c2ccc(Cl)c(Cl)c2)CC=CCN1C(CN1CCCC1)c1ccccc1` (stereo partly drawn), for which the inhibition (in assay [4]; on Mu-type opioid receptor [5]) was less than 60% throughout. The same compound showed a pKi in [6] of 7.77.

As to `O=C1C(c2ccc(C(F)(F)F)cc2)CC=CCN1C(CN1CCCC1)c1ccccc1` (stereo not drawn), the inhibition (commonly the change of the read-out against control, counted positive when it falls) against Mu-type opioid receptor [5] was less than 60%. Moreover, the pKi in [7] was 6.00; in assay [3] it was 9.14.

`O=C1[C@@H](c2ccc(Cl)cc2)CC=CCN1C(CN1CCCC1)c1ccccc1` (stereo partly drawn): the inhibition (in [4]; against Mu-type opioid receptor [5]) was less than 60% in each case. Also, the pKi in assay [3] is 7.46.

For `O=C1C(c2cccc(S(=O)(=O)N3CCCC3)c2)CC=CCN1C(CN1CCCC1)c1ccccc1` (stereo not drawn), the inhibition (in assay [4]; against Mu-type opioid receptor [5]) was less than 60% in each case. This compound gave a negative-log Ki (pKi) in assay [3] of 5.72.

`CN(C(=O)Cc1ccc(Cl)c(Cl)c1)C(CN1CCCC1)c1ccccc1` (stereo not drawn): in the assay with Mus musculus [8], the 50% effect level (ED50) was put at a dose of 7.5 mg/kg.

Consider `O=C1[C@H](c2ccc(Cl)c(Cl)c2)CC=CCN1[C@H](CN1CCCC1)c1ccccc1`, for which the Selectivity in assay [1] and in assay [2] was 1000 throughout. Moreover, the pKi in assay [3] is 7.92.

As for `O=C1C(c2ccc(Cl)c(Cl)c2)CC=CCN1C(CN1CCCC1)c1ccccc1` (stereo not drawn), the median effective dose (ED50) (usually the dose at which the effect has come halfway, by size or by number of responders) was 48 mg/kg in the assay on Mus musculus [8], 1.6 mg/kg in the assay with Mus musculus [9] and 2.7 mg/kg with Rattus norvegicus [10]. In the assay filed under Rattus norvegicus [11], the Inhibition (as a rule, how much of the control response was suppressed) was 54%. In addition, the pKi was 6.43 in assay [7], 9.47 in assay [6] and 6.00 at Mu-type opioid receptor [12].

For the compound `COc1ccc([C@H]2CC=CCN(C(CN3CCCC3)c3ccccc3)C2=O)cc1` (stereo partly drawn), the inhibition (in [4]; against Mu-type opioid receptor [5]) was less than 60% in each case. Moreover, in assay [3], the pKi is 6.10.

As to `COc1ccc(C2CC=CCN(C(CN3CCCC3)c3ccccc3)C2=O)cc1` (stereo not drawn), the inhibition (in assay [4]; against Mu-type opioid receptor [5]) was less than 60% in each case. The compound also showed a pKi in [3] of 7.66.

`O=C1C(c2ccc(Cl)cc2)CC=CCN1C(CN1CCCC1)c1ccccc1` (stereo not drawn): the inhibition (in assay [4]; at Mu-type opioid receptor [5]) was less than 60% each time. Further, the pKi in assay [6] is 8.70.

Consider `O=C1C(Oc2ccc(Cl)c(Cl)c2)CC=CCN1C(CN1CCCC1)c1ccccc1` (stereo not drawn), for which the inhibition (in assay [4]; on Mu-type opioid receptor [5]) was less than 60% in each case. Also, the pKi in assay [3] is 8.59.
